# Results pooled from the literature.
# Lines come from different studies, so protocols differ.
# Organism: Klebsiella pneumoniae
# Effect on: microbial growth
Compound,test,system,conditions,MIC
O=C(N[C@H](CO)[C@H](O)c1ccc([N+](=O)[O-])cc1)C(Cl)Cl,broth dilution,ATCC700603,,80 µM
NC1CCCCc2c1[nH]c1ccc(Cl)c(Cl)c21 (stereo not drawn),broth dilution,ATCC10031,,8 µg/mL
CO[C@H]1/C=C/O[C@@]2(C)Oc3c(C)c(O)c4c(O)c(c(/C=N/N5CCN(C)CC5)c(O)c4c3C2=O)NC(=O)/C(C)=C\C=C\[C@H](C)[C@H](O)[C@@H](C)[C@@H](O)[C@@H](C)[C@H](OC(C)=O)[C@@H]1C,,ATCC13882,,16 µg/mL
NC[C@@H]1O[C@H](O[C@H]2[C@@H](O)[C@H](O[C@@H]3[C@@H](O)[C@H](N)C[C@H](N)[C@H]3O[C@H]3O[C@H](CO)[C@@H](O)[C@H](O)[C@H]3N)O[C@@H]2CO)[C@H](N)[C@@H](O)[C@@H]1O,,,,1 µg/mL
CC[C@H]1OC(=O)[C@H](C)[C@@H](O[C@H]2C[C@@](C)(OC)[C@@H](O)[C@H](C)O2)[C@H](C)[C@@H](O[C@@H]2O[C@H](C)C[C@H](N(C)C)[C@H]2O)[C@](C)(OC)C[C@@H](C)C(=O)[C@H](C)[C@@H](O)[C@]1(C)O,broth dilution,ATCC700603,,80 µM
O=C1NN=C(N=Cc2ccccc2)C1=NNn1c(-c2ccccc2)nc2ccccc2c1=O,broth dilution,,24 h,114 µM
CN(Cc1ccc2cc3c(c(O)c2c1)C(=O)C1=C(O)[C@]2(O)C(=O)C(C(N)=O)=C(O)[C@@H](N(C)C)[C@@H]2C[C@@H]1C3)c1ccccc1,broth dilution,ATCC13883,,32 µg/mL
CC(C)(O/N=C(\C(=O)N[C@@H]1C(=O)N2C(C(=O)[O-])=C(C[n+]3ccccc3)CS[C@H]12)c1csc(N)n1)C(=O)O,broth dilution,ATCC10031,18 h,2 µg/mL
CC(C)(O/N=C(\C(=O)N[C@@H]1C(=O)N2C(C(=O)[O-])=C(C[n+]3ccccc3)CS[C@H]12)c1csc(N)n1)C(=O)O,broth dilution,ATCC700603,,5 µM
Cc1c(CN(C)C(=O)/C=C/c2cnc3c(c2)CC(CCN)C(=O)N3)oc2ccccc12.Cl (stereo not drawn),broth dilution,BAA2472,,16 µg/mL
CC1=NN(CNC(=O)c2ccccn2)C(=O)C1=NNn1c(-c2ccccc2)nc2ccccc2c1=O,broth dilution,,24 h,52 µM
C[C@@H]1O[C@@H]1P(=O)(O)O,broth dilution,ATCC700603,,80 µM
CNC(C)C1CCC(N)C(OC2C(N)CC(N)C(OC3OCC(C)(O)C(NC)C3O)C2O)O1 (stereo not drawn),,,,0.25 µg/mL
CCc1c(Cl)c(O)c(Cl)c(O)c1C(=O)O[C@H]1[C@H](O)[C@H](OC)[C@H](OC/C2=C\C=C\C[C@H](O)/C(C)=C/[C@H](CC)[C@@H](O[C@@H]3OC(C)(C)[C@@H](OC(=O)C(C)C)[C@H](O)[C@@H]3O)/C(C)=C/C(C)=C/C[C@@H]([C@@H](C)O)OC2=O)O[C@@H]1C,broth dilution,ATCC700603,,320 µM
Cc1c(CN(C)C(=O)/C=C/c2cnc3c(c2)CCC(=O)N3)oc2ccccc12,broth dilution,,,> 32 µg/mL
CC[C@H]1OC(=O)[C@H](C)[C@@H](O[C@H]2C[C@@](C)(OC)[C@@H](O)[C@H](C)O2)[C@H](C)[C@@H](O[C@@H]2O[C@H](C)C[C@H](N(C)C)[C@H]2O)[C@](C)(O)C[C@@H](C)C(=O)[C@H](C)[C@@H](O)[C@]1(C)O,broth dilution,ATCC700603,,160 µM
CN[C@H](CC(C)C)C(=O)N[C@H]1C(=O)N[C@@H](CC(N)=O)C(=O)N[C@H]2C(=O)N[C@H]3C(=O)N[C@H](C(=O)N[C@H](C(=O)O)c4cc(O)cc(O)c4-c4cc3ccc4O)[C@H](O)c3ccc(c(Cl)c3)Oc3cc2cc(c3O[C@@H]2O[C@H](CO)[C@@H](O)[C@H](O)[C@H]2O[C@H]2C[C@](C)(N)[C@H](O)[C@H](C)O2)Oc2ccc(cc2Cl)[C@H]1O,broth dilution,ATCC43816,,> 128 µM
CN(C)[C@@H]1C(O)=C(C(N)=O)C(=O)[C@@]2(O)C(O)=C3C(=O)c4c(cc5ccc(-c6ccccc6)cc5c4O)C[C@H]3C[C@@H]12,broth dilution,ATCC13883,,32 µg/mL
O=C(Nc1ccc([N+](=O)[O-])cc1F)c1ccccc1O,broth dilution,BAA1705,,> 64 µg/mL
Cn1c(SCc2ccc(Cl)cc2)nnc1-c1cncc(C#Cc2ccccc2)c1,,,,≥ 20 µg/mL
CC(C)Oc1c(NC(=O)c2ccc(NC(=O)c3ccc(NC(=O)[C@H](CC(N)=O)NC(=O)c4ccc(NC(=O)c5ccc(C#N)cn5)cc4)cc3)c(OC(C)C)c2O)ccc(C(=O)O)c1O,,DSM30104,,4 µg/mL
C/C(=C\C(=O)OCCCCCCCCC(=O)O)C[C@@H]1OC[C@H](C[C@@H]2O[C@H]2[C@@H](C)[C@H](C)O)[C@@H](O)[C@H]1O,broth dilution,ATCC700603,,160 µM
NC1CCCCc2c1[nH]c1ccc(Br)cc21 (stereo not drawn),broth dilution,ATCC10031,,16 µg/mL
CNC(C)C1CCC(N)C(OC2C(N)CC(N)C(OC3OCC(C)(O)C(NC)C3O)C2O)O1 (stereo not drawn),broth dilution,ATCC700603,,0.31 µM
C/C(=C\c1ccc(C#N)cc1)C(=O)Nc1ccc(C(=O)N[C@@H](CC(N)=O)C(=O)Nc2ccc(C(=O)Nc3ccc(C(=O)Nc4ccc(C(=O)O)cc4)c(O)c3OC(C)C)cc2)cc1,,DSM30104,,> 64 µg/mL
O=C1NN=C(N=Cc2ccccc2O)C1=NNn1c(-c2ccccc2)nc2ccccc2c1=O,broth dilution,,24 h,55.4 µM
CCCCCCC#Cc1cncc(-c2nnc(SCc3ccc(C#N)cc3)n2C)c1,,,,≥ 20 µg/mL
CN(C)[C@@H]1C(O)=C(C(N)=O)C(=O)[C@@]2(O)C(O)=C3C(=O)c4c(cc5ccc(CN6CCCCC6)cc5c4O)C[C@H]3C[C@@H]12,broth dilution,ATCC13883,,4 µg/mL
CC1=NN(CNC(=O)c2ccccc2)C(=O)C1=NNn1c(-c2ccccc2)nc2ccccc2c1=O,broth dilution,,24 h,51.9 µM
CCCCCCC#Cc1cncc(-c2nnc(SCc3ccc(Cl)c(F)c3)n2C)c1,,,,≥ 20 µg/mL
